CXCR6 inh – CXCR6 receptor inhibitors, primary screen, cell-based, beta-arrestin, luminescence, CHO-K1 PathHunter, 1536-well | AID 602244, 2012 | actives 0.36% (n = 360,000) | inhibition, % at 20 µM | C-X-C chemokine receptor type 6 (Homo sapiens), O00574; in the data active = inhibition above about 34%, passing the limit was not always enough;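 also: antagonist mode with CXCL16 agonist at 10 nM final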
Target sequence (O00574 whole entry, looked up): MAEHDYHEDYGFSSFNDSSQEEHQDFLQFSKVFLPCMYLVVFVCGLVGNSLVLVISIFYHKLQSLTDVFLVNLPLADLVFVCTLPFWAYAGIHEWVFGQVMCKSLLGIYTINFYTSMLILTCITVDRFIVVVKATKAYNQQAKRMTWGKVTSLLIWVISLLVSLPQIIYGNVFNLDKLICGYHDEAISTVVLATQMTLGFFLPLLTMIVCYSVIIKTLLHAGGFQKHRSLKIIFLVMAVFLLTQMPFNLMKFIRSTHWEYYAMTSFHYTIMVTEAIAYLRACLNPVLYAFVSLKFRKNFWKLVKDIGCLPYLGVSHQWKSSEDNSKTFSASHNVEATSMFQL
HTR2A ag – mouse Htr2a agonists via beta-arrestin recruitment, primary screen, cell-based, luminescence. CHO-K1 mHTR2A beta-arrestin complementation; percent of 30 µM serotonin response. activation, % at 7.6 µM. actives 0.66% (n = 360,000). AID 624169, 2012;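 active = activation above a run cutoff, the mean activation of all tested compounds plus 3 SD, cut at about 14% in these data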
APJ antagonist – antagonists of human apelin receptor APJ, primary screen, CHO-K1 cells, beta-arrestin complementation, luminescence | P35414 | inhibition, % at 20 µM | actives 0.32% (n = 330,000) | AID 2521, 2010;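 active = inhibition above about 40% at 20 µM, limit read from the data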;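 also: cells challenged with 10 nM apelin-13 agonist together with compound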
APJ ag – agonists of human apelin receptor APJ, primary screen, CHO-K1 cells, PathHunter beta-arrestin, luminescence; 0% DMSO wells, 100% apelin; activation, % at 20 µM; actives 0.11% (n = 330,000);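 active = activation more than six SD over the plate average, tested at 20 µM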
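Assay system – PathHunter CHO-K1 APJ (AGTRL-1) beta-arrestin reporter cells · Compound – one dose, 20 µM compound, 1% DMSO · Timing – compound 90 min 25 °C, reagent 1 h · Measured by – luminescence from split beta-galactosidase complementation, Galacton Star/Emerald II substrate · Measure – beta-arrestin recruitment to APJ as agonist activity, luminescent signal · Benchmarks – DMSO vs Apelin-13 10 nM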
CCR6 antagonist – CCR6 receptor antagonists, primary screen, cell-based, CHO-K1, luminescence, beta-arrestin, uHTS | actives 0.49% (n = 340,000) | inhibition, % at 20 µM | C-C chemokine receptor type 6 (Homo sapiens), P51684 | CHO-K1 CCR6 PathHunter beta-arrestin, CCL20-stimulated;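 active = compounds whose inhibition of the agonist-driven luminescence signal at 20 µM reaches about 50%, limit read from the data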;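 also: cells stimulated with CCL20 at 14 nM final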
Target sequence (P51684 whole entry, looked up): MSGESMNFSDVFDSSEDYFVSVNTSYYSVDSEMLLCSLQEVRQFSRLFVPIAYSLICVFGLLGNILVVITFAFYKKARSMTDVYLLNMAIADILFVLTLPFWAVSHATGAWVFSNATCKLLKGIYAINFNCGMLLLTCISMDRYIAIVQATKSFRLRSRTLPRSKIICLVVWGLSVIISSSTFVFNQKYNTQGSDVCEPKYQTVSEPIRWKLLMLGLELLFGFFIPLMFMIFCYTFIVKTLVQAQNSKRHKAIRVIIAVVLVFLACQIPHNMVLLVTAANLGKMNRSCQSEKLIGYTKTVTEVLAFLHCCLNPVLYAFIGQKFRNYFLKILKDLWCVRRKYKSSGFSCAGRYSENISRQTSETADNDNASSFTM
EBI2 antag – EBI2 receptor antagonists, beta-arrestin recruitment, primary screen, cell-based, luminescence, 7a,25-OHC stimulation, uHTS | G-protein coupled receptor 183 (Homo sapiens), P32249 | inhibition, % at 5 µM | AID 651636, 2012 | actives 0.81% (n = 360,000) | 7a,25-OHC stimulated; in the data active = inhibition above about 38%;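 also: enzyme fragment complementation signal reports receptor beta-arrestin coupling in cells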
EBI2 antag conf – EBI2 antagonist hit retest, beta-arrestin, confirmation, cell-based, single concentration, luminescence, 7a,25-OHC stimulation; shares compounds with EBI2 antag; 7a,25-OHC antagonism; inhibition, % at 5 µM; actives 29% (n = 2,400); AID 651997, 2013;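 active = inhibition of at least 50%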
EBI2 agonist – EBI2 agonist activity of antagonist hits, confirmation, counter-screen for EBI2 antagonist project, cell-based, single concentration, agonist mode, luminescence; 2,400 tested, under 10 active; activation, % at 5 µM; EBI2-expressing cells, 60 min; 0% vehicle, 100% 7α,25-dihydroxycholesterol control; AID 652000, 2013; shares compounds with EBI2 antag;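 active = activation of at least 50%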
bGal counter – E. coli beta-galactosidase enzyme inhibition, confirmation, counter-screen for EBI2 antagonist project, biochemical, luminescence, single concentration; inhibition, % at 5 µM; purified beta-galactosidase, luminescent Galacton Star, 15 min; shares compounds with EBI2 antag; actives 1% (n = 2,400);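 active = replicate-average signal at least 3 plate SD below neutral wells, shown as high inhibition, flagging enzyme-inhibiting false positives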;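 also: higher means stronger loss of beta-gal luminescence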
Hits are given with their value. This is a sample that favours compounds with a hit; in the whole collection about 2.1% have one here.

What do the screens show for `CN1CCN(C(=O)/C=C/c2ccc(Cl)c(Cl)c2)CC1`?
CXCR6 inh: inactive; HTR2A ag: inactive; APJ antagonist: inactive; APJ ag: inactive; CCR6 antagonist: inactive; EBI2 antag: 91.9; EBI2 antag conf: 60.7; EBI2 agonist: inactive; bGal counter: inactive

What do the screens show for `CCOC(=O)C1CCCN(C2=NC(=O)/C(=C/c3ccc(OC)cc3OC)S2)C1` (centres undefined)?
CXCR6 inh: inactive; HTR2A ag: inactive; APJ antagonist: inactive; APJ ag: inactive; CCR6 antagonist: inactive; EBI2 antag: inactive

Results for Cc1ccc(OCC(=O)N2CCN(S(=O)(=O)c3ccc4c(c3)OCCO4)CC2)c(C)c1 ?
CXCR6 inh: inactive; HTR2A ag: inactive; APJ antagonist: inactive; APJ ag: inactive; CCR6 antagonist: inactive; EBI2 antag: 70; EBI2 antag conf: 53; EBI2 agonist: inactive; bGal counter: inactive

How did CC(C)C[C@@H](CN1CCC[C@@H]1CN1C(=S)NC[C@@H]1Cc1ccccc1)N1C[C@H](Cc2ccc(O)cc2)N(CC2CCCCCC2)C1=S do in these assays?
CXCR6 inh: inactive; HTR2A ag: inactive; EBI2 antag: 58; EBI2 antag conf: inactive; EBI2 agonist: inactive; bGal counter: inactive

How did Cc1ccc(C(=O)COC(=O)c2cc(Cl)ccc2O)cc1[N+](=O)[O-] do in these assays?
CXCR6 inh: inactive; HTR2A ag: inactive; APJ antagonist: inactive; APJ ag: inactive; CCR6 antagonist: inactive; EBI2 antag: inactive

Results for COc1ccc(-c2nc3c(c(=O)[nH]c(=O)n3Cc3ccccc3)n2Cc2ccccc2)cc1 ?
CXCR6 inh: inactive; HTR2A ag: inactive; APJ antagonist: inactive; APJ ag: inactive; CCR6 antagonist: inactive; EBI2 antag: 45; EBI2 antag conf: inactive; EBI2 agonist: inactive; bGal counter: inactive

Results for Cc1cccc(Oc2ncc(-c3ccc(Cl)cc3)cn2)c1 ?
CXCR6 inh: inactive; HTR2A ag: inactive; APJ antagonist: inactive; APJ ag: inactive; CCR6 antagonist: inactive; EBI2 antag: 44; EBI2 antag conf: inactive; EBI2 agonist: inactive; bGal counter: inactive

What do the screens show for `C=CCn1c(SCC(=O)Nc2ccc3c(c2)OCO3)nnc1-c1cc(Br)ccc1O`?
CXCR6 inh: inactive; HTR2A ag: inactive; APJ antagonist: inactive; APJ ag: inactive; CCR6 antagonist: inactive; EBI2 antag: inactive

How did CCn1c(=O)c2sccc2n(CC(=O)NC2CCCCC2)c1=O do in these assays?
CXCR6 inh: inactive; HTR2A ag: inactive; APJ antagonist: inactive; APJ ag: inactive; CCR6 antagonist: inactive; EBI2 antag: inactive

What do the screens show for `O=C(c1ccc2ncsc2c1)N1CCN(c2cccc(C(F)(F)F)c2)CC1`?
CXCR6 inh: inactive; HTR2A ag: inactive; APJ antagonist: inactive; APJ ag: inactive; CCR6 antagonist: inactive; EBI2 antag: 54; EBI2 antag conf: inactive; EBI2 agonist: inactive; bGal counter: inactive

What do the screens show for `N#Cc1ccc(OCC(=O)N2CCN(S(=O)(=O)c3ccc(Cl)s3)CC2)cc1`?
CXCR6 inh: inactive; HTR2A ag: inactive; APJ antagonist: inactive; APJ ag: inactive; CCR6 antagonist: inactive; EBI2 antag: 81.2; EBI2 antag conf: inactive; EBI2 agonist: inactive; bGal counter: inactive

What do the screens show for `CCOc1ccc(CN(C)C(=O)CNC(=O)c2cc(OC)c(OC)c(OC)c2)cc1`?
CXCR6 inh: inactive; HTR2A ag: inactive; APJ antagonist: inactive; APJ ag: inactive; CCR6 antagonist: inactive; EBI2 antag: inactive

What do the screens show for `CN(C)C(=O)CCc1ccc2c3c([nH]c2c1)[C@]1(CCc2ccccc2)[C@@H](C(=O)N2CCCCC2)C[C@H](CC(=O)NCc2cccc(C(F)(F)F)c2)C(=O)N1CC3`?
CXCR6 inh: inactive; HTR2A ag: inactive; CCR6 antagonist: inactive; EBI2 antag: 42.4; EBI2 antag conf: inactive; EBI2 agonist: inactive; bGal counter: inactive

How did O=C(CSc1ccc(Cl)cc1)Nc1ccccc1N1CCN(C(=O)c2ccccc2)CC1 do in these assays?
CXCR6 inh: inactive; HTR2A ag: inactive; APJ antagonist: inactive; APJ ag: inactive; CCR6 antagonist: inactive; EBI2 antag: 76.3; EBI2 antag conf: 66.9; EBI2 agonist: inactive; bGal counter: inactive

What do the screens show for `COC(=O)c1sccc1NC(=O)c1cc(-c2cc(C)ccc2C)nc2ccccc12`?
CXCR6 inh: inactive; HTR2A ag: inactive; APJ antagonist: inactive; APJ ag: inactive; CCR6 antagonist: inactive; EBI2 antag: inactive

Results for NNC(=O)Cn1nc(Cc2ccccc2)n(N)c1=O ?
CXCR6 inh: inactive; HTR2A ag: inactive; APJ antagonist: inactive; APJ ag: inactive; CCR6 antagonist: inactive; EBI2 antag: inactive

Results for CCOc1cc(/C=N/O)ccc1OCc1ccc([N+](=O)[O-])cc1 ?
CXCR6 inh: inactive; HTR2A ag: inactive; APJ antagonist: inactive; APJ ag: inactive; CCR6 antagonist: inactive; EBI2 antag: inactive

What do the screens show for `CCN1C(=O)c2ccc(C(=O)Nc3ccc4c(c3)OCO4)cc2C1=O`?
CXCR6 inh: inactive; HTR2A ag: inactive; APJ antagonist: inactive; APJ ag: inactive; CCR6 antagonist: inactive; EBI2 antag: 49; EBI2 antag conf: inactive; EBI2 agonist: inactive; bGal counter: inactive

Results for COc1ccccc1N1CCN(S(=O)(=O)CCNC(=O)c2ccc(Br)o2)CC1 ?
CXCR6 inh: inactive; HTR2A ag: inactive; APJ antagonist: inactive; APJ ag: inactive; CCR6 antagonist: inactive; EBI2 antag: inactive

How did O=C(CSC1=NCCS1)NC(NC(=O)CSC1=NCCS1)c1ccccc1 do in these assays?
CXCR6 inh: inactive; HTR2A ag: inactive; APJ antagonist: inactive; APJ ag: inactive; CCR6 antagonist: inactive; EBI2 antag: inactive

How did COc1cc2ccccc2cc1C(=O)NC1CCC(C)CC1 (centres undefined) do in these assays?
CXCR6 inh: inactive; HTR2A ag: inactive; APJ antagonist: inactive; APJ ag: inactive; CCR6 antagonist: inactive; EBI2 antag: 65; EBI2 antag conf: inactive; EBI2 agonist: inactive; bGal counter: inactive

Results for N#Cc1cc(C#N)c(SCC(=O)N2CC(=O)Nc3ccccc32)nc1N ?
CXCR6 inh: inactive; HTR2A ag: inactive; APJ antagonist: inactive; APJ ag: inactive; CCR6 antagonist: inactive; EBI2 antag: inactive

Compound activity: PubChem BioAssay, several laboratories
